Measurements collected from several papers.
In brackets after ≈: the same amount, converted by molar mass.
Organism: Staphylococcus aureus

CN[C@H](CC(C)C)C(=O)N[C@H]1C(=O)N[C@@H](CC(N)=O)C(=O)N[C@H]2C(=O)N[C@H]3C(=O)N[C@H](C(=O)N[C@H](C(=O)O)c4cc(O)cc(O)c4-c4cc3ccc4O)[C@H](O)c3ccc(c(Cl)c3)Oc3cc2cc(c3O[C@@H]2O[C@H](CO)[C@@H](O)[C@H](O)[C@H]2O[C@H]2C[C@](C)(N)[C@H](O)[C@H](C)O2)Oc2ccc(cc2Cl)[C@H]1O
MBC (microbial killing; ATCC25923; 18 h): 2 µg/mL (≈ 1.38 µM)

Cc1ccc(-c2nnc(SCC(C)O)n2-c2ccccc2)cc1 (stereo not drawn)
inhibition zone (microbial growth, disc diffusion; 25 µg/disc): 10 mm

CO/N=C(\C(=O)N[C@@H]1C(=O)N2C(C(=O)O)=C(CSC(=O)c3ccco3)CS[C@H]12)c1csc(N)n1
MBC (microbial killing; ATCC25923; 18 h): 2 µg/mL

O=c1c(O)c(-c2ccc(O)c(O)c2)oc2cc(O)cc(O)c12
IC50 (microbial growth; ATCC29213; 24 h): > 100 µM

CC(O)CSc1nnc(Cn2cnc3c2c(=O)n(C)c(=O)n3C)n1-c1ccccc1 (stereo not drawn)
inhibition zone (microbial growth, disc diffusion; 25 µg/disc): 12.7 mm

C[C@H]1COc2c(N3CCN(C)CC3)c(F)cc3c(=O)c(C(=O)O)cn1c23
MBC (microbial killing; ATCC25904): 0.09 µg/mL (≈ 0.249 µM)

CN(C)[C@@H]1C(O)=C(C(N)=O)C(=O)[C@@]2(O)C(O)=C3C(=O)c4c(O)cccc4[C@@](C)(O)[C@H]3C[C@@H]12
inhibition zone (microbial growth, disc diffusion; 100 µg/mL, 24 h): 25 mm

C=C/C=C(\C)CC[C@@H]1C[C@H](O)CC(=O)O1
MIC (microbial growth, broth dilution; ATCC6538P): 256 µg/mL (≈ 1220 µM)

O=C(O)c1cn(C2CC2)c2cc(N3CCNCC3)c(F)cc2c1=O
inhibition zone (microbial growth, disc diffusion; 100 µg/mL, 24 h): 0 mm

CN[C@H](CC(C)C)C(=O)N[C@H]1C(=O)N[C@@H](CC(N)=O)C(=O)N[C@H]2C(=O)N[C@H]3C(=O)N[C@H](C(=O)N[C@H](C(=O)O)c4cc(O)cc(O)c4-c4cc3ccc4O)[C@H](O)c3ccc(c(Cl)c3)Oc3cc2cc(c3O[C@@H]2O[C@H](CO)[C@@H](O)[C@H](O)[C@H]2O[C@H]2C[C@](C)(N)[C@H](O)[C@H](C)O2)Oc2ccc(cc2Cl)[C@H]1O
IC50 (microbial growth; ATCC29213; 24 h): 2.16 µM

CC(O)CSc1nnc(COc2ccc(Cl)cc2Br)n1-c1ccccc1 (stereo not drawn)
inhibition zone (microbial growth, disc diffusion; 25 µg/disc): 19.3 mm

CN[C@H](CC(C)C)C(=O)N[C@H]1C(=O)N[C@@H](CC(N)=O)C(=O)N[C@H]2C(=O)N[C@H]3C(=O)N[C@H](C(=O)N[C@H](C(=O)O)c4cc(O)cc(O)c4-c4cc3ccc4O)[C@H](O)c3ccc(c(Cl)c3)Oc3cc2cc(c3O[C@@H]2O[C@H](CO)[C@@H](O)[C@H](O)[C@H]2O[C@H]2C[C@](C)(N)[C@H](O)[C@H](C)O2)Oc2ccc(cc2Cl)[C@H]1O
MBC (microbial killing; ATCC25904): 1.95 µg/mL (≈ 1.35 µM)
